The array DNA melting data of Ke et al. (doi:10.1101/2024.01.08.574731)

Tests used:
[1] = melting temperature; fluorescence melt of hairpins on a sequencing array, two-state fit, raised by 9.35 °C to match UV melts; settings: sodium 0.088 M
How it was run: (§1)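 Library hairpins on a sequenced MiSeq flow cell carried annealed Cy3 and quencher oligos, and their Cy3 fluorescence was imaged in 50 mM Na-HEPES pH 8.0 with 25 mM NaCl, in 2.5 °C steps up to 60 °C. Signals were normalised to Cy3 before quenching and to control constructs. Melting temperature and folding enthalpy were obtained from bootstrapped two-state fits, combined by inverse-variance weighting across four replicates, and the fitted temperatures were then raised by 9.35 °C to match UV melts.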

[2] = folding enthalpy; higher = less favourable; fluorescence melt of hairpins on a sequencing array, two-state fit; settings: sodium 0.088 M
How it was run: as §1

GATCTACATTAGATC ((((((...))))))
Tm [1]: 37.5 °C | folding enthalpy [2]: -25 kcal/mol

GTTAATCGAAAGATGAAC (((.(((....))).)))
Tm [1]: 38.3 °C | folding enthalpy [2]: -25.1 kcal/mol

GCTATCTCGAAAGAGAGC (((..(((....))))))
Tm [1]: 37.2 °C | folding enthalpy [2]: -16.7 kcal/mol

GTCCGCGAAAGCGTGAC ((((((....))).)))
Tm [1]: 58 °C | folding enthalpy [2]: -19.8 kcal/mol

GATCAACGAAAGTTAATC (((.(((....))).)))
Tm [1]: 27.8 °C | folding enthalpy [2]: -11.7 kcal/mol

GTTAAGCGAAAGCTAAC (((.(((....))))))
Tm [1]: 44.4 °C | folding enthalpy [2]: -18.5 kcal/mol

GCTACCGAAAGGTTGAGC ((((((....)))..)))
Tm [1]: 38.8 °C | folding enthalpy [2]: -18.2 kcal/mol

GTGCCGCGAAAGCGCCAC (((.(((....))).)))
Tm [1]: 53.8 °C | folding enthalpy [2]: -18.2 kcal/mol

GCCTGTACGAAAGTAGGC (((..(((....))))))
Tm [1]: 48.9 °C | folding enthalpy [2]: -29.1 kcal/mol

GCGAGTACTCGC ((((....))))
Tm [1]: 56.6 °C | folding enthalpy [2]: -30.6 kcal/mol

CGATACGGAAACGTGTCG (((.(((....))).)))
Tm [1]: 52.8 °C | folding enthalpy [2]: -51.4 kcal/mol

GGATCGGGAAACTGGTCC (((.(.(....).).)))
Tm [1]: 39.2 °C | folding enthalpy [2]: -30.4 kcal/mol

GGGGACGAAAGTCTCCCC ((((((....)))..)))
Tm [1]: 58.2 °C | folding enthalpy [2]: -14.3 kcal/mol

GCGTTGCGAAAGCAGAGC ((..(((....)))..))
Tm [1]: 63.4 °C | folding enthalpy [2]: -35.8 kcal/mol

GTCTGGAAACAGAC (((((....)))))
Tm [1]: 52.4 °C | folding enthalpy [2]: -27.8 kcal/mol

GCTCCGCGAAAGCAGGGC ((.(.((....)).).))
Tm [1]: 50.1 °C | folding enthalpy [2]: -16 kcal/mol

GATCTGGAGTCAGATC ((((((....))))))
Tm [1]: 48.1 °C | folding enthalpy [2]: -48.3 kcal/mol

GATCGACGTTCGATC ((((((...))))))
Tm [1]: 50 °C | folding enthalpy [2]: -40.8 kcal/mol

GGGAACCGAAAGGTCCCC (((.(((....))).)))
Tm [1]: 58.1 °C | folding enthalpy [2]: -25.4 kcal/mol

GATCAGCGTCCTGATC ((((((....))))))
Tm [1]: 49 °C | folding enthalpy [2]: -32.4 kcal/mol

GGTTACGAAAGTAAGACC ((((((....)))..)))
Tm [1]: 34.5 °C | folding enthalpy [2]: -15 kcal/mol

GATCTTAGTAAAGATC ((((((....))))))
Tm [1]: 43.1 °C | folding enthalpy [2]: -30.3 kcal/mol

GAACACGGAAACGTATTC (((.(((....))).)))
Tm [1]: 33 °C | folding enthalpy [2]: -22.6 kcal/mol

ATTGTGAAAACAAT (((((....)))))
Tm [1]: 39 °C | folding enthalpy [2]: -14.9 kcal/mol

GCTGGCGAAAGCCAGAGC ((((((....)))..)))
Tm [1]: 63.3 °C | folding enthalpy [2]: -9.92 kcal/mol

GTGAGAGGAAACTCTTAC ((.((((....)))).))
Tm [1]: 38.2 °C | folding enthalpy [2]: -30.9 kcal/mol

GGGTCCGAAAGGATACCC ((((((....)))..)))
Tm [1]: 50 °C | folding enthalpy [2]: -20.1 kcal/mol

GGAATCGAAAGATACTCC ((((((....)))..)))
Tm [1]: 24.7 °C | folding enthalpy [2]: -9.63 kcal/mol

GTGGGGACGAAAGTCCAC (((..(((....))))))
Tm [1]: 61.8 °C | folding enthalpy [2]: -15.4 kcal/mol

GTCGCACGAAAGTGTGAC (((.(((....))).)))
Tm [1]: 67.4 °C | folding enthalpy [2]: -42.4 kcal/mol

GAGGAACGAAAGTTGCTC (((.(((....))).)))
Tm [1]: 53.9 °C | folding enthalpy [2]: -47.7 kcal/mol

ATTTCGAAAGAAAT (((((....)))))
Tm [1]: 42.1 °C | folding enthalpy [2]: -16 kcal/mol

GAAGAGGGAAACCTCTTC (((((((....)))))))
Tm [1]: 55.3 °C | folding enthalpy [2]: -33.5 kcal/mol

GATCATCCGATGATC ((((((...))))))
Tm [1]: 46.8 °C | folding enthalpy [2]: -33.3 kcal/mol

GATCGACCTTTCGATC ((((((....))))))
Tm [1]: 50.6 °C | folding enthalpy [2]: -42.9 kcal/mol

GGACGTCGAAAGACTCC (((.(((....))))))
Tm [1]: 51.2 °C | folding enthalpy [2]: -23.8 kcal/mol

GGCTTTGGAAACAAAGTC (.(((((....))))).)
Tm [1]: 48.9 °C | folding enthalpy [2]: -39.8 kcal/mol

GGGGGTGGAAACACCTCC ((.((((....)))).))
Tm [1]: 54.9 °C | folding enthalpy [2]: -29.1 kcal/mol
